Test results as given in ChEMBL document CHEMBL4480442, “Phloroglucinols with Immunosuppressive Activities from the Fruits of Eucalyptus globulus” (J Nat Prod, 2019).
Activity calls are given as the source filed them. The rule behind the calls is not given here.

Assays:
[1] = Cytotoxicity against BALB/c mouse lymph node cells assessed as reduction in cell viability measured after 48 hrs by CCK8 assay; type: cell-based
[2] = Immunosuppressive activity in BALB/c mouse lymph node cells assessed as inhibition of concanavalin A stimulated T-cell proliferation measured after 48 hrs by CCK8 assay; type: functional
[3] = […], ratio of CC50 for BALB/c mouse lymph node cells to IC50 for immunosuppressive activity in BALB/c mouse lymph node cells assessed as inhibition of concanavalin A stimulated T-cell proliferation
[4] = species on record: Mus musculus; test: Immunosuppressive activity in concanavalin A stimulated BALB/c mouse lymph node cells assessed as increase in cytochrome c levels in cytoplasm at 1 to 20 uM measured after 48 hrs by Western blotting analysis; type: functional
Outline: (§1)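 Mouse […] cells, 2 × 10^6 cells/well, ConA (5 μg/mL) with compound at 1, 10, 20 μM for 48 h; cells washed with PBS, protein extracted and Western blotted; band densities quantified as Bax/Bcl-2 ratio and cytoplasmic/mitochondrial cytochrome c ratio; three independent experiments, means ± SEM.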

[5] = species on record: Mus musculus; test: Immunosuppressive activity in concanavalin A stimulated BALB/c mouse lymph node cells assessed as caspase-3 activation at 1 to 20 uM measured after 48 hrs; type: functional
[6] = species on record: Mus musculus; test: Immunosuppressive activity in BALB/c mouse lymph node cells assessed as inhibition of concanavalin A stimulated T-cell proliferation at 1 to 20 uM measured after 48 hrs by CCK8 assay; type: functional
[7] = species on record: Mus musculus; test: Immunosuppressive activity in BALB/c mouse lymph node cells assessed as inhibition of concanavalin A stimulated T-cell proliferation by measuring increase in LDH release at 1 to 20 uM; type: functional
[8] = Immunosuppressive activity in concanavalin A stimulated BALB/c mouse lymph node cells assessed as induction of apoptosis by measuring viable cells at 1 uM measured after 48 hrs by Annexin-V/propidium iodide staining based flow cytometry (reference value: 99.7%); type: functional
[9] = Immunosuppressive activity in concanavalin A stimulated BALB/c mouse lymph node cells assessed as induction of apoptosis by measuring early apoptotic cells at 1 uM measured after 48 hrs by Annexin-V/propidium iodide staining based flow cytometry (reference value: 0.1%); type: functional
[10] = Immunosuppressive activity in concanavalin A stimulated BALB/c mouse lymph node cells assessed as induction of apoptosis by measuring late apoptotic cells at 1 uM measured after 48 hrs by Annexin-V/propidium iodide staining based flow cytometry (reference value: 0.2%); type: functional
[11] = Immunosuppressive activity in concanavalin A stimulated BALB/c mouse lymph node cells assessed as induction of apoptosis by measuring necrotic cells at 1 uM measured after 48 hrs by Annexin-V/propidium iodide staining based flow cytometry (reference value: 0%); type: functional
[12] = Immunosuppressive activity in concanavalin A stimulated BALB/c mouse lymph node cells assessed as induction of apoptosis by measuring viable cells at 10 uM measured after 48 hrs by Annexin-V/propidium iodide staining based flow cytometry (reference value: 99.7%); type: functional
[13] = Immunosuppressive activity in concanavalin A stimulated BALB/c mouse lymph node cells assessed as induction of apoptosis by measuring early apoptotic cells at 10 uM measured after 48 hrs by Annexin-V/propidium iodide staining based flow cytometry (reference value: 0.1%); type: functional
[14] = Immunosuppressive activity in concanavalin A stimulated BALB/c mouse lymph node cells assessed as induction of apoptosis by measuring late apoptotic cells at 10 uM measured after 48 hrs by Annexin-V/propidium iodide staining based flow cytometry (reference value: 0.2%); type: functional
[15] = Immunosuppressive activity in concanavalin A stimulated BALB/c mouse lymph node cells assessed as induction of apoptosis by measuring necrotic cells at 10 uM measured after 48 hrs by Annexin-V/propidium iodide staining based flow cytometry (reference value: 0%); type: functional
[16] = Immunosuppressive activity in concanavalin A stimulated BALB/c mouse lymph node cells assessed as induction of apoptosis by measuring viable cells at 20 uM measured after 48 hrs by Annexin-V/propidium iodide staining based flow cytometry (reference value: 99.7%); type: functional
[17] = Immunosuppressive activity in concanavalin A stimulated BALB/c mouse lymph node cells assessed as induction of apoptosis by measuring early apoptotic cells at 20 uM measured after 48 hrs by Annexin-V/propidium iodide staining based flow cytometry (reference value: 0.1%); type: functional
[18] = Immunosuppressive activity in concanavalin A stimulated BALB/c mouse lymph node cells assessed as induction of apoptosis by measuring late apoptotic cells at 20 uM measured after 48 hrs by Annexin-V/propidium iodide staining based flow cytometry (reference value: 0.2%); type: functional
[19] = Immunosuppressive activity in concanavalin A stimulated BALB/c mouse lymph node cells assessed as induction of apoptosis by measuring necrotic cells at 20 uM measured after 48 hrs by Annexin-V/propidium iodide staining based flow cytometry (reference value: 0%); type: functional
[20] = species on record: Mus musculus; test: Immunosuppressive activity in concanavalin A stimulated BALB/c mouse lymph node cells assessed as increase in ratio of Bax/Bcl2 level at 1 to 20 uM measured after 48 hrs by Western blotting analysis; type: functional; outline: as §1
[21] = species on record: Mus musculus; test: Immunosuppressive activity in concanavalin A stimulated BALB/c mouse lymph node cells assessed as caspase-9 activation at 1 to 20 uM measured after 48 hrs; type: functional
[22] = molecular target: RAC-alpha serine/threonine-protein kinase (Mus musculus) (UniProt P31750); test: Inhibition of AKT phosphorylation in concanavalin A stimulated BALB/c mouse lymph node cells assessed as IL4 level at 1 uM measured after 48 hrs by ELISA (reference value: 142.4 +/- 12.4 pg/ml)
Sequence of RAC-alpha serine/threonine-protein kinase (Mus musculus) (P31750 whole entry): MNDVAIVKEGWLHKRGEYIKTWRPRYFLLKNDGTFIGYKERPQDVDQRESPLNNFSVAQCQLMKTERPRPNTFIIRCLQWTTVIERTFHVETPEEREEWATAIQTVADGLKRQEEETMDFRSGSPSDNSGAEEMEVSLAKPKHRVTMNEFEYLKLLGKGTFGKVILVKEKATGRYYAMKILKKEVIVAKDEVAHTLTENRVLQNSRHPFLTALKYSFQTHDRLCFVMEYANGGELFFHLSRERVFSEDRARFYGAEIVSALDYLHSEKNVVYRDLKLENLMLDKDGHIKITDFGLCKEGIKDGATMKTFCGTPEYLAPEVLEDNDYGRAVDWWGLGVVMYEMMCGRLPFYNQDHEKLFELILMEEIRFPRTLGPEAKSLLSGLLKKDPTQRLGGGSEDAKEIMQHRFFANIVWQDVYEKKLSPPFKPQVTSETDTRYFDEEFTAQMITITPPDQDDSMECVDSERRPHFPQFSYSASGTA

[23] = molecular target: RAC-alpha serine/threonine-protein kinase (Mus musculus) (UniProt P31750); test: Inhibition of AKT phosphorylation in concanavalin A stimulated BALB/c mouse lymph node cells assessed as IL4 level at 10 uM measured after 48 hrs by ELISA (reference value: 142.4 +/- 12.4 pg/ml)
[24] = molecular target: RAC-alpha serine/threonine-protein kinase (Mus musculus) (UniProt P31750); test: Inhibition of AKT phosphorylation in concanavalin A stimulated BALB/c mouse lymph node cells assessed as IL4 level at 20 uM measured after 48 hrs by ELISA (reference value: 142.4 +/- 12.4 pg/ml)
Outline: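 ELISA for IL-4 or IFN-γ in culture medium: BALB/c […] cells, 2 × 10^6 cells/well, stimulated with ConA (5 μg/mL) with compound at 1, 10, 20 μM for 48 h; absorbance at 450 nm; means ± SEM of three independent experiments.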

[25] = molecular target: RAC-alpha serine/threonine-protein kinase (Mus musculus) (UniProt P31750); test: Inhibition of AKT phosphorylation in concanavalin A stimulated BALB/c mouse lymph node cells assessed as IFNgamma level at 1 uM measured after 48 hrs by ELISA (reference value: 575.9 +/- 8.2 pg/ml)
[26] = molecular target: RAC-alpha serine/threonine-protein kinase (Mus musculus) (UniProt P31750); test: Inhibition of AKT phosphorylation in concanavalin A stimulated BALB/c mouse lymph node cells assessed as IFNgamma level at 20 uM measured after 48 hrs by ELISA (reference value: 575.9 +/- 8.2 pg/ml)
[27] = molecular target: RAC-alpha serine/threonine-protein kinase (Mus musculus) (UniProt P31750); test: Inhibition of AKT phosphorylation in concanavalin A stimulated BALB/c mouse lymph node cells at 20 uM measured after 48 hrs by Western blotting analysis

Compound: CC(C)CC(=O)c1c(O)c(C=O)c(O)c(C[C@@]2(C)CCC3C2[C@H]2[C@@H](CC[C@@]3(C)O)C2(C)C)c1O (stereo partly drawn)
- CC50 at 48 h [1]: 554 µM
- IC50 [2]: 18.2 µM
- Ratio CC50/IC50 [3]: 30.5

Compound: CC(C)C[C@H](c1c(O)c(C=O)c(O)c(C=O)c1O)[C@@]1(C)CC[C@@H]2[C@@H]1[C@H]1[C@@H](CC[C@]2(C)O)C1(C)C
- CC50 at 48 h [1]: 597 µM
- IC50 [2]: 26.3 µM
- Ratio CC50/IC50 [3]: 22.7

Compound: CC(C)C[C@H]1c2c(O)c(C=O)c(O)c(C=O)c2O[C@]23CC[C@@]1(C)C2[C@H]1[C@@H](CC[C@@H]3C)C1(C)C (stereo partly drawn)
- CC50 at 48 h [1]: 588 µM
- IC50 [2]: 69.3 µM
- Ratio CC50/IC50 [3]: 8.5

Compound: CC(C)C[C@@H](c1c(O)c(C=O)c(O)c(C=O)c1O)[C@@]1(C)C=C2C(C)CC[C@H](C(C)(C)O)C2CC1 (stereo partly drawn)
- CC50 at 48 h [1]: 596 µM
- IC50 [2]: 41.2 µM
- Ratio CC50/IC50 [3]: 14.5

Compound: COc1c(C)c(O)c(C)c(O)c1C(=O)CC(C)C
- CC50 at 48 h [1]: 670 µM
- IC50 [2]: 133 µM
- Ratio CC50/IC50 [3]: 5

Compound: CC(C)C[C@H](c1c(O)c(C=O)c(O)c(C=O)c1O)[C@@]1(C)CC[C@@H]2[C@@H]1[C@H]1[C@@H](CC[C@@]2(C)O)C1(C)C [MACROCARPAL B]
- CC50 at 48 h [1]: 570 µM
- IC50 [2]: 31.2 µM
- Ratio CC50/IC50 [3]: 18.4

Compound: CC(C)C[C@@H](c1c(O)c(C=O)c(O)c(C=O)c1O)[C@@]1(C)CC[C@@H]2[C@@H]1[C@H]1[C@@H](CC[C@@]2(C)O)C1(C)C [MACROCARPAL A]
- CC50 at 48 h [1]: 597 µM
- IC50 [2]: 20.4 µM
- Ratio CC50/IC50 [3]: 29.2

Compound: C=C1CC[C@@H]2[C@H](C3C1CC[C@]3(C)C(CC(C)C)c1c(O)c(C=O)c(O)c(C=O)c1O)C2(C)C (stereo partly drawn)
- CC50 at 48 h [1]: 541 µM
- IC50 [2]: 69.6 µM
- Ratio CC50/IC50 [3]: 8.3

Compound: CC(C)CC(=O)c1c(O)c(C=O)c(O)c(C[C@H]2CC[C@H](C)C3=C[C@@H](C(C)(C)O)CC[C@@]32C)c1O
- CC50 at 48 h [1]: 578 µM
- IC50 [2]: 19.1 µM
- Ratio CC50/IC50 [3]: 30.2

Compound: CO[C@]1(C)CC[C@@H]2[C@H]([C@H]3[C@H]1CC[C@]3(C)[C@@H](CC(C)C)c1c(O)c(C=O)c(O)c(C=O)c1O)C2(C)C
- CC50 at 48 h [1]: 578 µM
- IC50 [2]: 68.4 µM
- Ratio CC50/IC50 [3]: 8.5

Compound: CO[C@]1(C)CC[C@@H]2[C@H]([C@H]3[C@H]1CC[C@]3(C)[C@H](CC(C)C)c1c(O)c(C=O)c(O)c(C=O)c1O)C2(C)C
- CC50 at 48 h [1]: 562 µM
- IC50 [2]: 35.8 µM
- Ratio CC50/IC50 [3]: 15.7

Compound: CCC(C)C(=O)c1c(O)c(C)c(OC)c(C)c1O (stereo not drawn)
- CC50 at 48 h [1]: 623 µM
- IC50 [2]: 70.2 µM
- Ratio CC50/IC50 [3]: 8.9

Compound: CC(C)C[C@@H]1c2c(O)c(C=O)c(O)c(C=O)c2O[C@]2(C)C=C[C@@](O)(C(C)C)CC12 (stereo partly drawn)
- CC50 at 48 h [1]: 656 µM
- IC50 [2]: 10.2 µM
- Ratio CC50/IC50 [3]: 64.2

Compound: CC(C)CC(=O)c1c(O)c(C=O)c(O)c(C[C@H]2CC[C@@](C)(O)C3[C@H]4[C@@H](CC[C@@]32C)C4(C)C)c1O (stereo partly drawn)
- CC50 at 48 h [1]: 598 µM
- IC50 [2]: 35.3 µM
- Ratio CC50/IC50 [3]: 16.9

Compound: CC(C)C[C@H](c1c(O)c(C=O)c(O)c(C=O)c1O)C1CC[C@@H](C)C2=C[C@@H](C(C)(C)O)CC[C@@]21C (stereo partly drawn)
- CC50 at 48 h [1]: 544 µM
- IC50 [2]: 52.3 µM
- Ratio CC50/IC50 [3]: 10.4

Compound: CC(C)C[C@@H](c1c(O)c(C=O)c(O)c(C=O)c1O)C1CC[C@@H](C)C2=C[C@@H](C(C)(C)O)CC[C@@]21C (stereo partly drawn)
- CC50 at 48 h [1]: 602 µM
- IC50 [2]: 42.4 µM
- Ratio CC50/IC50 [3]: 14.2

Compound: CC(C)C[C@H]1c2c(O)c(C=O)c(O)c(C=O)c2O[C@]2(C)C=C[C@@](O)(C(C)C)CC12 (stereo partly drawn)
- Activity [4]: Active
- Activity [5]: Active
- CC50 at 48 h [1]: 664 µM
- IC50 [2]: 11.8 µM
- Ratio CC50/IC50 [3]: 56.3
- Activity [6]: Active
- Activity [7]: Active
- Activity [8]: 47.5%
- Activity [9]: 25.1%
- Activity [10]: 18.3%
- Activity [11]: 9.1%
- Activity [12]: 32.3%
- Activity [13]: 42.7%
- Activity [14]: 19.3%
- Activity [15]: 5.7%
- Activity [16]: 4.2%
- Activity [17]: 63.1%
- Activity [18]: 31.7%
- Activity [19]: 1%
- Activity [20]: Active
- Activity [21]: Active
- Activity [22]: 118 pg/mL
- Activity [23]: 99.7 pg/mL
- Activity [24]: 68.9 pg/mL
- Activity [25]: 347 pg/mL
- Activity [26]: 52.5 pg/mL
- inhibition [27]: Active

Compound: C/C1=C/[C@H]2[C@@H](CC[C@]3(C)Oc4c(C=O)c(O)c(C=O)c(O)c4[C@@H](CC(C)C)C3CC1)C2(C)C (stereo partly drawn)
- CC50 at 48 h [1]: 600 µM
- IC50 [2]: 129 µM
- Ratio CC50/IC50 [3]: 4.6
